How the values were obtained:
Assay type in all cases: functional, organism-based
[1] = species: Cavia porcellus; experiment: Tested for agonist potency by conducting tests on electrically stimulated guinea pig ileal longitudinal muscle preparation; settings: Muscle tissue
Method in brief: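 Electrically stimulated guinea pig ileal longitudinal muscle preparation. Values are arithmetic means of at least three experiments.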

[2] = species: Cavia porcellus; experiment: Tested for wash-resistant activity after forty post-washes (for removal of naltrexone) with Kreb's buffer pre-incubated with compound
Method in brief: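 Agonist-treated guinea pig ileal longitudinal muscle was washed, then incubated with naltrexone (500 nM) for 15 min. A further forty washes with Krebs' buffer followed. Read-out was percent recovery of twitch height.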

[3] = species: Cavia porcellus; experiment: Tested for wash-resistant activity in guinea pig ileal longitudinal muscle preparation, after forty washes with Kreb's buffer pre-incubated with compound; settings: Muscle tissue
Method in brief: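 Electrically stimulated guinea pig ileal longitudinal muscle was incubated with agonist, then given forty washes with Krebs' buffer. Read-out was percent recovery of twitch height.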

[4] = species: Cavia porcellus; experiment: Tested for wash-resistant activity by incubating guinea pig ileal longitudinal muscle (pre-treated with the compound) with naltrexone (500 nM).Number of determinations, n=3; settings: Muscle tissue
Method in brief: (§1)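 Agonist-treated guinea pig ileal longitudinal muscle was first washed forty times with Krebs' buffer. It was then incubated with naltrexone (500 nM) for 15 min. Read-out was percent recovery of twitch height.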

[5] = species: Cavia porcellus; experiment: Tested for wash-resistant activity by incubating guinea pig ileal longitudinal muscle (pre-treated with the compound) with naltrexone (500 nM). Number of determinations, n=3; settings: Muscle tissue; method in brief: as §1

`CN(C(=O)Cc1ccc(Cl)c(Cl)c1)[C@H](CN1CCCC1)c1cccc(N)c1` showed an IC50 [1] of 0.17 nM.

`CN(C(=O)Cc1ccc(Cl)c(Cl)c1)C(CN1CCCC1)c1ccc(N)cc1` (stereo not drawn) gave an IC50 [1] of 0.65 nM.

`COC(=O)/C=C/C(=O)Nc1cccc([C@@H](CN2CCCC2)N(C)C(=O)Cc2ccc(Cl)c(Cl)c2)c1` gave an IC50 [1] of 29 nM.

For `COC(=O)/C=C/C(=O)Nc1ccc([C@@H](CN2CCCC2)N(C)C(=O)Cc2ccc(Cl)c(Cl)c2)cc1`, the IC50 [1] was 11.2 nM.

`CN(C(=O)Cc1ccc(Cl)c(Cl)c1)[C@H](CN1CCCC1)c1ccc(N=C=S)cc1` gave an IC50 [1] of 38.6 nM.

`CN(C(=O)Cc1ccc(Cl)c(Cl)c1)[C@H](CN1CCCC1)c1cccc(N=C=S)c1` gave a Recovery [2] of 0%, a Recovery [3] of 0% and an IC50 [1] of 23.8 nM. The Recovery [4] was 41%.

`CN(C(=O)Cc1ccc(Cl)c(Cl)c1)[C@@H](CN1CCCC1)c1ccccc1` showed an IC50 [1] of 198 nM.

For `CN(C(=O)Cc1ccc(Cl)c(Cl)c1)[C@H](CN1CCCC1)c1ccccc1` [ICI-199,441], the Recovery [3] was 20%, the IC50 [1] was 0.27 nM and the Recovery [5] was 59%.

Reference: ChEMBL document CHEMBL1127305, “kappa Opioid receptor selective affinity labels: electrophilic benzeneacetamides as kappa-selective opioid antagonists” (J Med Chem, 1994)
